In ChEMBL document CHEMBL1136012, “Synthesis and structure-activity relationships of novel 7-substituted 1,4-dihydro-4-oxo-1-(2-thiazolyl)-1,8-naphthyridine-3-carboxylic acids as antitumor agents. Part 1” (J Med Chem, 2002):
Converted amounts (≈) assume the structure as drawn.

Experiments:
[1] = system: P388; assay: Cytotoxic activity of compound against Murine P388 Leukemia; type: functional, cell-based, Mus musculus; conditions: Mus musculus, P388; read-out: IC50
Outline: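 Murine P388 cells were cultured in EMEM with 10% FBS, 2 mM glutamine, 50 units/mL penicillin and 50 μg/mL streptomycin. They were seeded at (1–2) × 10^4 cells/mL without preincubation and exposed to varying concentrations for 72 h at 37 °C, 5% CO2. MTT was then added for 4 h, formazan dissolved in DMSO and read at 570/690 nm.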

[2] = system: P388; assay: […] antitumor activity of compound against P388 leukemia cells at a dose of 3.13 mg/kg; type: functional, Mus musculus
Outline: (§1)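 In vivo study: BDF1 mice received 10^6 P388 leukemia cells ip as diluted ascites fluid. Test compounds were suspended in 0.4% CMC and given ip on days 1 and 5 after implantation, with seven mice per group. The endpoint is T/C% = median survival time of the treated group / median survival time of controls × 100.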

[3] = system: P388; assay: […] antitumor activity of compound against P388 leukemia cells at a dose of 50 mg/kg; type: functional, Mus musculus; outline: as §1
[4] = system: P388; assay: In vitro antitumor activity of compound against P388 leukemia cells at a dose of […] mg/kg; type: functional, Mus musculus; set-up: concentration or dose not given beside the values
[5] = system: P388; assay: […] antitumor activity f compound against P388 leukemia cells at a dose of […] mg/kg; type: functional, Mus musculus
[6] = system: P388; assay: […] antitumor activity of compound against P388 leukemia cells at a dose of 6.25 mg/kg; type: functional, Mus musculus; outline: as §1
[7] = biological target: DNA topoisomerase II (Homo sapiens, UniProt P11388+Q02880); assay: Inhibitory activity in a DNA cleavage assay using HeLa DNA topoisomerase II yielding its effective concentration; type: protein assay
[8] = system: G-361; assay: Cytotoxic activity of compound against G-361 melanoma human tumor cell line; type: functional, cell-based
Outline: (§2)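 Culture was in McCoy's 5A with 10% FBS. Cells were seeded at (1–2) × 10^4 cells/mL, preincubated for 24 h, then incubated with various concentrations for 72 h at 37 °C under 5% CO2. MTT was added for 4 h and the formazan dissolved in DMSO, with A570 read against 690 nm.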

[9] = system: SK-OV-3; assay: Cytotoxic activity of compound against SK-OV-3 ovary human tumor cell line; type: functional, cell-based; conditions: SK-OV-3, Female gonad
Outline: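 SK-OV-3 cells were maintained in McCoy's 5A with 15% FBS. After seeding at (1–2) × 10^4 cells/mL and 24 h preincubation, wells received graded concentrations for 72 h at 37 °C, 5% CO2. A 4 h MTT incubation followed, with DMSO solubilization and absorbance at 570/690 nm.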

[10] = system: HT-29; assay: Cytotoxic activity of compound against HT-29 colon human tumor cell line; type: functional, cell-based; outline: as §2
[11] = system: A-427; assay: Cytotoxic activity of compound against A-427 lung human tumor cell line; type: functional, cell-based
Outline: (§3)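 Cells were kept in EMEM with 10% FBS, 2 mM glutamine, NEAA and 1 mM sodium pyruvate. They were seeded at (1–2) × 10^4 cells/mL and preincubated for 24 h. They were then exposed to graded concentrations for 72 h at 37 °C in 5% CO2. MTT was added for a further 4 h and the formazan dissolved in DMSO, with absorbance at 570/690 nm.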

[12] = Cytotoxic activity of compound against AZ-521 stomach human tumor cell line; type: functional
Outline: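 AZ-521 cells were grown in EMEM with 10% FBS, 2 mM glutamine and NEAA. They were plated at (1–2) × 10^4 cells/mL and preincubated for 24 h, then treated with a range of concentrations for 72 h at 37 °C, 5% CO2. After a 4 h MTT step, the formazan was dissolved in DMSO and read at 570 nm (reference 690 nm).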

[13] = Cytotoxic activity of compound against SCaBER bladder squamous human tumor cell line; type: functional, cell-based; outline: as §3

## Cl.NC1CCN(c2cc3c(cc2F)c(=O)c(C(=O)O)cn3-c2nccs2)C1 (configuration not stated)
[1]
  IC50: > 10 mg/L

## CC1(N)CCN(c2nc3c(cc2F)c(=O)c(C(=O)O)cn3-c2nccs2)C1.Cl (configuration not stated)
[2]
  T/C: 138%
[3]
  T/C: >375%
[4]
  T/C: 213%
[1]
  IC50: 0.026 mg/L

## Cl.NC1CCN(c2nc3c(cc2F)c(=O)c(C(=O)O)cn3-c2nc3ccccc3s2)C1 (configuration not stated)
[1]
  IC50: 0.049 mg/L

## COc1cnc(-n2cc(C(=O)O)c(=O)c3cc(F)c(N4CCC(N)C4)nc32)s1.Cl (configuration not stated)
[1]
  IC50: 0.35 mg/L

## Cl.O=C(O)c1cn(-c2nccs2)c2nc(N3CCC(O)C3)c(F)cc2c1=O (configuration not stated)
[2]
  T/C: 138%
[3]
  T/C: 225%
[5]
  T/C: 175%
[1]
  IC50: 0.036 mg/L

## Cl.NCCSc1nc2c(cc1F)c(=O)c(C(=O)O)cn2-c1nccs1
[1]
  IC50: > 10 mg/L

## Cl.NCC1=CCN(c2nc3c(cc2F)c(=O)c(C(=O)O)cn3-c2nccs2)C1
[1]
  IC50: 0.084 mg/L

## Cl.NC1CCN(c2nc3c(cc2F)c(=O)c(C(=O)O)cn3-c2ccccc2)C1 (configuration not stated)
[1]
  IC50: 2.4 mg/L

## COc1cccc2c1C(=O)c1c(O)c3c(c(O)c1C2=O)C[C@@](O)(C(=O)CO)C[C@@H]3O[C@H]1C[C@H](N)[C@H](O)[C@H](C)O1 [DOXORUBICIN]
[2]
  T/C: 235%
[1]
  IC50: 0.004 mg/L (≈ 0.00736 µM)
[6]
  T/C: 293%

## CN(C)C1CCN(c2nc3c(cc2F)c(=O)c(C(=O)O)cn3-c2nccs2)C1.Cl (configuration not stated)
[2]
  T/C: 138%
[3]
  T/C: 225%
[4]
  T/C: 175%
[1]
  IC50: 0.057 mg/L

## Cl.NCC1CN(c2nc3c(cc2F)c(=O)c(C(=O)O)cn3-c2nccs2)C[C@H]1Cl (some centres not stated)
[1]
  IC50: 0.156 mg/L

## COc1ccccc1N1CCN(c2nc3c(cc2F)c(=O)c(C(=O)O)cn3-c2nccs2)CC1.Cl
[1]
  IC50: > 1 mg/L

## CN1CC=C2CN(c3nc4c(cc3F)c(=O)c(C(=O)O)cn4-c3nccs3)CC21.Cl (configuration not stated)
[1]
  IC50: 0.038 mg/L

## Cl.NC1CCN(c2nc3c(cc2F)c(=O)c(C(=O)O)nn3-c2nccs2)C1 (configuration not stated)
[1]
  IC50: > 10 mg/L

## Cl.NC1CCN(c2nc3c(cc2F)c(=O)c(C(=O)O)cn3-c2ncc(Br)s2)C1 (configuration not stated)
[1]
  IC50: 0.085 mg/L

## Cl.NC1CCN(c2nc3c(cc2F)c(=O)c(C(=O)O)cn3C2CC2)C1 (configuration not stated)
[1]
  IC50: 7.9 mg/L

## Cl.NC1C=CC[C@H]2CN(c3nc4c(cc3F)c(=O)c(C(=O)O)cn4-c3nccs3)C[C@@H]12 (some centres not stated)
[1]
  IC50: 0.15 mg/L

## Cl.NC1CCN(c2nc3c(cc2F)c(=O)c(C(=O)O)cn3-c2ccc(F)cc2)C1 (configuration not stated)
[1]
  IC50: 2.1 mg/L

## Cl.NC1CCN(c2nc3c(cc2F)c(=O)c(C(=O)O)cn3-c2nccs2)CC1
[1]
  IC50: 1.63 mg/L

## Cl.NCC1CN(c2nc3c(cc2F)c(=O)c(C(=O)O)cn3-c2nccs2)CCO1 (configuration not stated)
[1]
  IC50: 1.73 mg/L

## Cl.NC1CCN(c2nc3c(cc2F)c(=O)c(C(=O)O)cn3Cc2nccs2)C1 (configuration not stated)
[1]
  IC50: > 10 mg/L

## Cl.N[C@H]1CCN(c2nc3c(cc2F)c(=O)c(C(=O)O)cn3-c2nccs2)C1
[1]
  IC50: 0.028 mg/L

## C[C@H]1CN(c2nc3c(cc2F)c(=O)c(C(=O)O)cn3-c2nccs2)C[C@@H]1N.Cl
[2]
  T/C: 138%
[3]
  T/C: 238%
[4]
  T/C: 175%
[1]
  IC50: 0.011 mg/L

## Cl.NC1(CO)CCN(c2nc3c(cc2F)c(=O)c(C(=O)O)cn3-c2nccs2)C1 (configuration not stated)
[1]
  IC50: 0.084 mg/L

## Cl.NCCNc1nc2c(cc1F)c(=O)c(C(=O)O)cn2-c1nccs1
[1]
  IC50: > 10 mg/L

## Cl.NC1CCN(c2nc3c(cc2F)c(=O)c(C(=O)O)cn3-c2nccs2)C1 (configuration not stated)
[2]
  T/C: 150%
[3]
  T/C: >375%
[7]
  IC50: > 200 mg/L
[8]
  IC50: 0.39 mg/L
[9]
  IC50: 0.93 mg/L
[10]
  IC50: 1.2 mg/L
[11]
  IC50: 0.22 mg/L
[4]
  T/C: 213%
[1]
  IC50: 0.021 mg/L
[12]
  IC50: 0.35 mg/L
[13]
  IC50: 0.34 mg/L

## Cc1nc(-n2cc(C(=O)O)c(=O)c3cc(F)c(N4CCC(N)C4)nc32)sc1C.Cl (configuration not stated)
[1]
  IC50: 0.18 mg/L

## COc1cc([C@@H]2c3cc4c(cc3[C@@H](O[C@@H]3O[C@@H]5CO[C@@H](C)O[C@H]5[C@H](O)[C@H]3O)[C@H]3COC(=O)[C@H]23)OCO4)cc(OC)c1O [ETOPOSIDE]
[2]
  T/C: 175%
[3]
  T/C: >375%
[8]
  IC50: 0.28 mg/L (≈ 0.476 µM)
[9]
  IC50: 0.95 mg/L (≈ 1.61 µM)
[11]
  IC50: 0.095 mg/L (≈ 0.161 µM)
[4]
  T/C: 250%
[1]
  IC50: 0.0085 mg/L (≈ 0.0144 µM)
[12]
  IC50: 0.08 mg/L (≈ 0.136 µM)
[13]
  IC50: 0.31 mg/L (≈ 0.527 µM)

## Cl.NC1CCN(c2nc3c(cc2F)c(=O)c(C(=O)O)cn3-c2ccno2)C1 (configuration not stated)
[1]
  IC50: 9.4 mg/L

## Cl.NC1CCN(c2nc3c(cc2F)c(=O)c(C(=O)O)cn3-c2cccs2)C1 (configuration not stated)
[1]
  IC50: 1.2 mg/L
